Activity calls are given as the source filed them. The calls are words filed in the database; no cut-off is given here.

Assay [1] in a line: Inhibition of beta-lactamase CTX-M9a using nitrocefin as substrate after 30 mins by spectrophotometric analysis. In short, it runs like this: (§1)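 Substrate level differed between class A and class C enzymes. Fraction inhibited was taken as the rate with inhibitor over the rate without. IC50 was read from log[inhibitor] dose–response curves.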
Assay [2] in a line: Inhibition of beta-lactamase CMY-2 using nitrocefin as substrate after 30 mins by spectrophotometric analysis. In short, it runs like this: as §1
Assay [3] is described as follows: Inhibition of beta-lactamase TEM1 using nitrocefin as substrate after 30 mins by spectrophotometric analysis. In short, it runs like this:
as §1

A further assay has as its target Beta-lactamase (Enterobacter cloacae, UniProt P05364). The assay can be described thus: Inhibition of Enterobacter cloacae P99 beta-lactamase AmpC P99 using nitrocefin as substrate after 30 mins by spectrophotometric analysis. A digest of the protocol: as §1
Assay [4] can be described thus: Inhibition of beta-lactamase CMY-2 expressed in Escherichia coli SYN2549 assessed as potentiation of ceftazidime-mediated antibacterial activity at 8 ug/ml.
In assay [5] the target is Beta-lactamase (Enterobacter cloacae) (UniProt P05364). The assay can be described thus: Inhibition of Enterobacter cloacae P99 beta-lactamase AmpC P99 assessed as potentiation of ceftazidime-mediated antibacterial activity at 8 ug/ml.
Chain of Beta-lactamase (Enterobacter cloacae) (P05364 21-381 limits assumed): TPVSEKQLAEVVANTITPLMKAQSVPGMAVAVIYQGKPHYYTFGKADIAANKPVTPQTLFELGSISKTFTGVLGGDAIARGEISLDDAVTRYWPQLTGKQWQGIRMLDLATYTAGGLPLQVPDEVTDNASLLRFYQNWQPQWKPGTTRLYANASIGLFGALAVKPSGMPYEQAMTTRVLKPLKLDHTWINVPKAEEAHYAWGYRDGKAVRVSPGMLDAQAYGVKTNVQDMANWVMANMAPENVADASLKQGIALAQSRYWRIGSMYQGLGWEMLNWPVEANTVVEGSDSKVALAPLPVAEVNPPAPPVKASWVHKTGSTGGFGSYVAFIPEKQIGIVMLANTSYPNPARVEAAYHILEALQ

Chain of Beta-lactamase (P05364 whole entry): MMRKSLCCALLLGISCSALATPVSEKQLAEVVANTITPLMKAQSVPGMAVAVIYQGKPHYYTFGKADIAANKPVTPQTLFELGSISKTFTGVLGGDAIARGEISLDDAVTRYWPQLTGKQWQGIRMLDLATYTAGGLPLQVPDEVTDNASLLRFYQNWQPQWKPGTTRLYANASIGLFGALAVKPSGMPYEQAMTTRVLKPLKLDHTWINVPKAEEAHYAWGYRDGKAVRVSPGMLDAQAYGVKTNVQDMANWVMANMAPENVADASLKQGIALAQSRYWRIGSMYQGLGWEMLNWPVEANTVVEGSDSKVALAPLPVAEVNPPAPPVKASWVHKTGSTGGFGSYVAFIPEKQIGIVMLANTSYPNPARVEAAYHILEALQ

Broadly, the Ki is a measure of affinity in units of concentration, obtained from inhibition or displacement. Lower therefore signals higher affinity. Regarding `O=C(ONc1ccccc1)c1ccc2c(c1)B(O)OC2`, the Ki in assay [1] was over 32 µM; in assay [2], 13.8 µM; in assay [3], over 37 µM; at Beta-lactamase, 16 µM.

Regarding `COc1cccc(Oc2ccc3c(c2)B(O)OC3)c1`, the inhibition constant Ki in assay [1] came out at 1.1 µM; in assay [2] it was 2.65 µM; in assay [3] it was 1.4 µM; on Beta-lactamase, 1.35 µM.

Turning to `O=S(=O)(c1ccccc1)c1ccc2c(c1)B(O)OC2`, the Ki is over 32 µM in assay [1], 108 µM in assay [2], 11.2 µM in assay [3] and 63.2 µM on Beta-lactamase.

For `OB1OCc2ccc(Nc3ccccc3)cc21`, the inhibition constant (Ki) in assay [1] is over 32 µM; in assay [2] it was 13.8 µM; in assay [3], over 37 µM; on Beta-lactamase, 4.73 µM.

In the case of `NCc1cccc(Oc2ccc3c(c2)B(O)OC3)c1`, at Beta-lactamase, the inhibition constant Ki came out at 3.33 µM.

Take `O=C(O)c1cnc(Oc2ccc3c(c2)B(O)OC3)cn1`: the Ki is over 32 µM in assay [1], 20.4 µM in assay [3] and 0.02 µM at Beta-lactamase. In addition, the result in assay [4] and in assay [5] was Active.

In the case of `COc1ccc(Oc2ccc3c(c2)B(O)OC3)cc1`, the Ki in assay [1] is 14.1 µM; in assay [2], over 46 µM; in assay [3], 4.34 µM; at Beta-lactamase, 6 µM.

`Nc1ccc(Oc2ccc3c(c2)B(O)OC3)cc1`: the inhibitory constant (Ki) at Beta-lactamase came to 8.73 µM.

In the case of `OCc1cccc(Oc2ccc3c(c2)B(O)OC3)c1`, the inhibitory constant (Ki) was found to be 1.92 µM in assay [1], 8.43 µM in assay [2], 1.36 µM in assay [3] and 8.4 µM at Beta-lactamase.

As for `O=C(O)c1cnc(Oc2ccc3c(c2)B(O)OC3)nc1`, the Ki was over 32 µM in assay [1], 0.07 µM in assay [2], 14.7 µM in assay [3] and 0.08 µM at Beta-lactamase.

With `OB1OCc2ccc(Oc3cccc(O)c3)cc21`, the Ki in assay [1] was determined as 0.816 µM; in assay [2], 3.12 µM.

As for `OB1OCc2ccc(Cc3ccccc3)cc21`, the Ki in assay [1] was over 32 µM; in assay [2], 25.6 µM; in assay [3], over 37 µM; on Beta-lactamase it was 19.8 µM.

`CN(C)Cc1ccc(Oc2ccc3c(c2)B(O)OC3)cc1` returned an inhibition constant Ki on Beta-lactamase of 40.6 µM.

With `OB1OCc2ccc(Oc3ccccc3)cc21`, the inhibition constant (Ki) stood at 1.89 µM in assay [1], 1.51 µM in assay [2], 1.02 µM in assay [3] and 0.71 µM on Beta-lactamase.

As to `O=C(c1ccccc1)c1ccc2c(c1)B(O)OC2`, the Ki is over 32 µM in assay [1], 46.9 µM in assay [2], 10.6 µM in assay [3] and 28.5 µM at Beta-lactamase.

Turning to `CCOC(=O)c1ccc(Oc2ccc3c(c2)B(O)OC3)cc1`, the inhibitory constant (Ki) in assay [1] was over 32 µM; in assay [3], 3.11 µM; on Beta-lactamase, 5.55 µM.

For the compound `OB1OCc2ccc(Oc3cccc(OCc4ccccc4)c3)cc21`, the Ki is 8.75 µM in assay [1], 74.5 µM in assay [2], 1.08 µM in assay [3] and 2.27 µM at Beta-lactamase.

On to `Nc1cccc(Oc2ccc3c(c2)B(O)OC3)c1`, for which the Ki is 0.69 µM in assay [1], 6.09 µM in assay [2], 1.01 µM in assay [3] and 2.75 µM on Beta-lactamase.

Regarding `CN(C)Cc1cccc(Oc2ccc3c(c2)B(O)OC3)c1`, the Ki at Beta-lactamase turned out to be 7.72 µM.

For `O=C(O)c1ccc(Oc2ccc3c(c2)B(O)OC3)cc1`, affinity at Beta-lactamase was put at a Ki of 0.02 µM. This Ki lies about 390-fold lower than the previous one.

Regarding `[O-][S+](c1ccccc1)c1ccc2c(c1)B(O)OC2` (stereo unspecified), the Ki in assay [1] is over 32 µM; in assay [2], 59.3 µM; in assay [3], 4.87 µM; on Beta-lactamase, 58 µM.

With `OB1OCc2ccc(C(O)c3ccccc3)cc21` (stereo unspecified), the Ki is over 32 µM in assay [1], 8.42 µM in assay [2], over 37 µM in assay [3] and 7.28 µM at Beta-lactamase.

Turning to `OB1OCc2ccc(Sc3ccccc3)cc21`, the inhibitory constant (Ki) is over 32 µM in assay [1], 12.7 µM in assay [2], 1.76 µM in assay [3] and 9.09 µM at Beta-lactamase.

The compound `NCc1ccc(Oc2ccc3c(c2)B(O)OC3)cc1` had an inhibition constant Ki at Beta-lactamase of 13.3 µM.

Turning to `O=C(Nc1ccc2c(c1)B(O)OC2)c1ccccc1`, the Ki in assay [1] was over 32 µM; in assay [2], over 138 µM; in assay [3], over 37 µM; at Beta-lactamase, 46.6 µM.

On Beta-lactamase, `O=C(O)c1cccc(Oc2ccc3c(c2)B(O)OC3)c1` registered a Ki of 1.44 µM.
